Experimental data: publication PMC4479701 (mBio, 2015)
Values after ≈ are worked out from the molar mass of the structure shown.

Columns and labels:
[1] = tested on: Candida spp.; assay: In vitro susceptibility; format: cell-based; settings: most Candida spp. examined
How it was run: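 Inoculum prepared per CLSI M27-A3. Plates incubated at 37°C with 5% CO2 for 24 to 96 h. MIC was the lowest concentration inhibiting 50% of growth versus the drug-free control. Minimum fungicidal concentration was also measured: serial dilutions from wells were plated on YPD agar, and MFC was the lowest concentration yielding three or fewer colonies (99% of inoculum killed).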

[2] = tested on: C. neoformans; assay: Synergism assay; format: cell-based
[3] = tested on: C. neoformans cells; assay: In vitro passages, development of resistance; format: cell-based; settings: 15 days of in vitro passages (120 generations), 10^6 cells/ml; data not shown
[4] = tested on: GlcCer synthesis in C. neoformans; assay: In vivo labeling with [3H]palmitate, TLC of GlcCer; format: cell-based; settings: [3H]palmitate labeling
[5] = tested on: GlcCer synthesis in J774.16 cells; assay: Labeling of mammalian cells with [3H]palmitate, TLC of GlcCer; format: cell-based, murine; settings: [3H]palmitate labeling, 6 h
How it was run: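 J774.16 macrophages (5 × 10^6 cells/ml) adhered for 14 h in six-well plates. They were exposed for 4 h to test compound at the concentrations used for the fungal labeling, then given 30 µCi/ml [3H]palmitic acid for a further 2 h.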

[6] = tested on: C. neoformans cells; assay: In vitro killing assay; format: cell-based
How it was run: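 An overnight C. neoformans culture was washed in PBS and resuspended in HEPES-buffered YNB, pH 7.4. 2 × 10^4 cells were exposed to 1, 2 or 4 µg/ml test compound in 10 ml (0.4% DMSO final), at 37°C, 5% CO2, on a rotary shaker at 200 rpm. Aliquots taken at time points were diluted, plated on YPD, incubated 72 h at 30°C, and CFU counted.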

[7] = In vitro toxicity; format: cell-based, murine; settings: mouse, J774.16 macrophage cells
How it was run: (§1)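 J774.16 murine macrophages were kept in DMEM with 10% FBS and 1% pen-strep, and used until passage eight. At passage 7, 10^5 cells/well were allowed to adhere for 14 h. Test compound was then added at 0.1 to 100 µg/ml, with drug-free wells as controls. Incubation at 37°C, 5% CO2.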

[8] = tested on: J774 cells; assay: In vitro toxicity; format: cell-based, murine
How it was run: as §1

[9] = tested on: C. neoformans; assay: Mouse model of cryptococcosis, intranasal infection; format: in vivo, mouse (CBA/J); settings: 1.2 mg/kg/day i.p.
How it was run: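 Mice (10 per group) were infected by nasal inoculation of 20 µl containing 5 × 10^5 C. neoformans. Test compound was given i.p. at 1.2 mg/kg/day in 100 µl PBS with 0.4% DMSO, starting 2 h after inoculation. Survival followed up to 60 days. Organs of survivors were homogenized in 10 ml PBS, diluted serially 1:10, plated on YPD, and incubated at 30°C for 72 h for CFU.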

[10] = tested on: C. neoformans; assay: Mouse model of cryptococcosis, intravenous infection; format: in vivo, mouse (CBA/J); settings: 8 mice per group, vehicle 7.0 ± 1.1
[11] = tested on: P. murina; assay: Murine pneumocystosis, corticosteroid-immunosuppressed; format: in vivo, mouse (C3H/HeN); settings: mice immunosuppressed with corticosteroids
How it was run: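 Corticosteroid-immunosuppressed mice were infected with P. murina by cohousing with seed mice for 2 weeks. […] Treatment lasted 13 days. Lung homogenate slides were stained with Diff-Quik for trophic forms and cresyl echt violet for asci.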

[12] = tested on: P. murina; assay: Murine pneumocystosis, CD4-depleted; format: in vivo, mouse (C3H/HeN); settings: 1.25 mg/kg/day
How it was run: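 Twelve mice were CD4-depleted with 300 µg GK 1.5 antibody i.p. on days 1, 3 and 7. They were infected by exposure to P. murina-infected mice, then given 100 µg GK 1.5 i.p. weekly for 6 weeks. Treatment followed at 1.25 or 12.5 mg/kg/day for 14 days, with GK 1.5 continued; controls received vehicle.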

[13] = tested on: C. albicans SC 5314; assay: Mouse model of invasive candidiasis; format: in vivo, mouse (CBA/J); settings: after 21 days of infection; 1.2 mg/kg/day i.p.; 8 mice per group
How it was run: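 Female CBA/J mice, 8 weeks old (8 per group), were infected i.v. with 100 µl containing 10^5 C. albicans SC-5314. Test compound was given i.p. at 1.2 mg/kg/day in 100 µl PBS with 0.4% DMSO immediately after inoculation; untreated mice received vehicle. Survival was monitored. Organs of survivors were homogenized in 10 ml PBS, diluted tenfold, and plated on YPD at 30°C for 72 h for CFU.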

[14] = In vivo toxicity, blood work; set-up: species or system mouse (CBA/J)
How it was run: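 Female CBA/J mice, 4 weeks old: five received 1.2 mg/kg/day test compound for 60 days, and three controls received a daily solvent injection. On day 60, blood was collected into one K2EDTA tube and one plain tube allowed to clot.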

[15] = tested on: sphingolipids of C. neoformans; assay: Sphingolipid profiling by TLC and LC-MS; format: cell-based; settings: LC-MS; D0 data not shown
[16] = tested on: C. neoformans; assay: Transmission electron microscopy, intracellular vesicles; format: cell-based; settings: 4 µg/ml, 6 h; untreated 0.33 ± 0.36
[17] = tested on: Cryptococcus neoformans; assay: In vitro susceptibility testing; format: cell-based; settings: Cryptococcus neoformans

For `O=C(NN=Cc1ccc(O)c(Br)c1)c1cccc(Br)c1` [D0, 3-bromo-N′-(3-bromo-4-hydroxybenzylidene) benzohydrazide], the in vitro susceptibility [1] was “resistant”, the interaction category ([2]; combined with caspofungin) was “additive (additive effect, FIC = 1)” and the interaction category ([2]; combined with fluconazole) was “highly synergistic”. For the same compound, the interaction category ([2]; combined with tunicamycin) was “additive (additive effect, FIC = 1)”, the development of resistance [3] was “did not develop resistance” and the “synthesis of GlcCer” value [4] was “significantly inhibited”. For the same compound, the “synthesis of mammalian GlcCer or other sphingolipids” value [5] was “no significant changes”, the type of killing ([6]; time-kill assay, 37°C, 5% CO2, pH 7.4) was “time-dependent killing” and the dead cells ([6]; within 24 h) was 100%. For the same compound, the EC50 at 48 h [7] was 50 µg/mL (≈ 126 µM), the EC50/MIC80 selectivity index ([8]; J774 EC50 versus MIC) was > 100 and the “selectivity index (EC50/MIC ratio)” value ([8]; macrophage cell line) was > 50. For the same compound, the “brain tissue burden (CFU)” value [9] was “eradication of fungal cells”, the “lung tissue burden (CFU)” value [9] was “decrease of fungal load” and the “mice surviving C. neoformans infection” value ([9]; up to 60 days, 10 mice per group) was 70%. The “survival, days postinfection” value ([10]; 1.2 mg/kg/day i.p.) was 10.5 ± 4.2 days, the toxicity [11] was “some toxicity” and the survival [12] was “significantly improved survival”. For the same compound, the toxicity [12] was “no apparent signs of toxicity”, the mice still alive [13] was 75% and the “all other blood parameters for liver and kidney function” value ([14]; after 60 days of treatment) was “normal”. The tolerability in animals ([14]; mouse, in vivo) was “well tolerated”, the “levels of C18 hydroxyceramide and its desaturated and methylated forms” value [15] was “decreased” and the “numbers of vesicles per square micrometer of cell surface area” value [16] was 0.93 ± 0.54.
With `OC(Cn1cncn1)(Cn1cncn1)c1ccc(F)cc1F` [fluconazole, reference compound] the MIC [17] was > 64 µg/mL and the “survival, days postinfection” value ([10]; 10 mg/kg/day i.p.) was 10 ± 2 days.
For `C[C@@H]1[C@H](O)[C@@H](C)/C=C/C=C/C=C/C=C/C=C/C=C/C=C/[C@H](O[C@@H]2O[C@H](C)[C@@H](O)[C@H](N)[C@@H]2O)C[C@@H]2O[C@](O)(C[C@@H](O)C[C@@H](O)[C@H](O)CC[C@@H](O)C[C@@H](O)CC(=O)O[C@H]1C)C[C@H](O)[C@H]2C(=O)O` [amphotericin B, reference compound], the “survival, days postinfection” value ([10]; 1.2 mg/kg/day i.p.) was 23.5 ± 6.5 days.
